Laboratory results reported in ChEMBL document CHEMBL1155099, “Natural products in parallel synthesis: triazole libraries of nonactic acid” (2008).
Calls of active or inactive are those of the source.

Key:
Format in all cases: functional, organism-based
Candida albicans = assay: Antifungal activity against Candida albicans at 1 mM by almar blue dye reduction assay
Method in brief: (§1)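 Single-point primary screen at 1 mM using Alamar Blue dye reduction as the growth read-out.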

Pseudomonas aeruginosa = assay: Antibacterial activity against Pseudomonas aeruginosa at 1 mM by almar blue dye reduction assay; method in brief: as §1
Staphylococcus aureus = assay: Antibacterial activity against Staphylococcus aureus at 1 mM by almar blue dye reduction assay; method in brief: as §1
Bacillus subtilis = assay: Antibacterial activity against Bacillus subtilis at 1 mM by almar blue dye reduction assay; method in brief: as §1
Bacillus anthracis = assay: Antibacterial activity against Bacillus anthracis at 1mM by almar blue dye reduction assay
Bacillus cereus = assay: Antibacterial activity against Bacillus cereus at 1 mM by almar blue dye reduction assay; method in brief: as §1
Saccharomyces cerevisiae = assay: Antifungal activity against Saccharomyces cerevisiae at 1 mM by almar blue dye reduction assay; method in brief: as §1
Escherichia coli = assay: Antibacterial activity against Escherichia coli at 1 mM by almar blue dye reduction assay; method in brief: as §1
Cryptococcus neoformans = assay: Antifungal activity against Cryptococcus neoformans at 1 mM by almar blue dye reduction assay; method in brief: as §1

Measured: Activity

C[C@H](C[C@@H]1CC[C@H]([C@@H](C)C(=O)N2CCCC2)O1)n1cc(C#Cc2ccccc2[N+](=O)[O-])nn1
inactive: all assays above

CCN(CC)C(=O)[C@H](C)C1CCC(C[C@@H](C)n2cc(C#CCNC(=O)OCc3ccccc3)nn2)O1 (single isomer, unassigned)
inactive: all assays above

CC(C)NC(=O)[C@H](C)[C@H]1CC[C@@H](C[C@@H](C)n2cc(C#Cc3ccc(C(F)(F)F)cc3)nn2)O1
inactive: all assays above

CCC(=O)OCC#Cc1cn([C@H](C)CC2CCC([C@@H](C)C(=O)N(CC)CC)O2)nn1 (single isomer, unassigned)
inactive: all assays above

C[C@H](CC1CCC([C@@H](C)C(=O)N(C)Cc2ccccc2)O1)n1cc(C#CCOC(=O)OCc2ccccc2)nn1 (single isomer, unassigned)
inactive: all assays above

C[C@H](C[C@@H]1CC[C@H]([C@@H](C)C(=O)N2CCCC2)O1)n1cc(C#CCN2CCN(c3ccccc3)CC2)nn1
inactive: all assays above

C[C@H](C[C@@H]1CC[C@H]([C@@H](C)C(=O)N2CCCC2)O1)n1cc(C#CCN2CCC(c3ccccc3)CC2)nn1
inactive: all assays above

C[C@H](C[C@@H]1CC[C@H]([C@@H](C)C(=O)N2CCCC2)O1)n1cc(C#Cc2ccccn2)nn1
inactive: all assays above

CCN(CC)C(=O)[C@H](C)[C@H]1CC[C@@H](C[C@@H](C)n2cc(C#CCOc3ccc(C(F)(F)F)cc3)nn2)O1
inactive: all assays above

COCCNCC#Cc1cn([C@H](C)C[C@@H]2CC[C@H]([C@@H](C)C(=O)NC(C)C)O2)nn1
inactive: all assays above

CC(C)CC#Cc1cn([C@H](C)C[C@@H]2CC[C@H]([C@@H](C)C(=O)N(C)Cc3ccccc3)O2)nn1
inactive: all assays above

CCCCN(CC#Cc1cn([C@H](C)C[C@@H]2CC[C@H]([C@@H](C)C(=O)N3CCCC3)O2)nn1)CCCC
inactive: all assays above

C[C@H](C[C@@H]1CC[C@H]([C@@H](C)C(=O)N(C)Cc2ccccc2)O1)n1cc(C#CCN2CCC(c3ccccc3)CC2)nn1
inactive: all assays above

CCCNC(=O)NCC#Cc1cn([C@H](C)CC2CCC([C@@H](C)C(=O)N(CC)CC)O2)nn1 (single isomer, unassigned)
inactive: all assays above

CCC(=O)OCC#Cc1cn([C@H](C)CC2CCC([C@@H](C)C(=O)N(C)Cc3ccccc3)O2)nn1 (single isomer, unassigned)
inactive: all assays above

CC(C)NC(=O)[C@H](C)[C@H]1CC[C@@H](C[C@@H](C)n2cc(C#CCN3CCC(c4ccccc4)CC3)nn2)O1
inactive: all assays above

C[C@H](C[C@@H]1CC[C@H]([C@@H](C)C(=O)N(C)Cc2ccccc2)O1)n1cc(C#CCOc2ccc(Br)cc2)nn1
inactive: all assays above

CC(C)NC(=O)[C@H](C)[C@H]1CC[C@@H](C[C@@H](C)n2cc(C#Cc3ccc(Oc4ccccc4)cc3)nn2)O1
inactive: all assays above

C[C@H](C[C@@H]1CC[C@H]([C@@H](C)C(=O)N(C)Cc2ccccc2)O1)n1cc(C#CC2=CCCCC2)nn1
inactive: all assays above

C[C@H](C[C@@H]1CC[C@H]([C@@H](C)C(=O)N2CCCC2)O1)n1cc(C#CCN(C)CCc2ccccc2)nn1
inactive: all assays above

CC(C)NC(=O)[C@H](C)C1CCC(C[C@@H](C)n2cc(C#CCOC(=O)OCc3ccccc3)nn2)O1 (single isomer, unassigned)
inactive: all assays above

CCCCN(CC#Cc1cn([C@H](C)C[C@@H]2CC[C@H]([C@@H](C)C(=O)N(CC)CC)O2)nn1)CCCC
inactive: all assays above

CC(C)NC(=O)[C@H](C)[C@H]1CC[C@@H](C[C@@H](C)n2cc(C#CCOc3ccc(Br)cc3)nn2)O1
inactive: all assays above
